Experiments:
[1] = Inhibition of capsid in HBV infected in human HepG.2.2.15 cells assessed as reduction of HBV DNA incubated for 5 days by quantitative PCR analysis
Capsid protein = Capsid protein (Hepatitis B virus, UniProt Q03732); test: Inhibition of capsid in HBV infected in human HepG.2.2.15 cells assessed as reduction of HBV DNA incubated for 5 days by quantitative PCR analysis
How it was run: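 HepG2.2.15 cells (HepG2-derived, stably carrying the HBV genome; kept in DMEM-F12 with 10% FBS, penicillin/streptomycin, 0.5 mg/mL G418) seeded at 3 × 10^4 cells/well and incubated overnight at 37 °C. Compounds were serially half-log diluted in DMSO and added in medium at 0.5% final DMSO. HBV DNA was extracted and quantified by qPCR.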

Capsid protein, sequence (Q03732 whole entry): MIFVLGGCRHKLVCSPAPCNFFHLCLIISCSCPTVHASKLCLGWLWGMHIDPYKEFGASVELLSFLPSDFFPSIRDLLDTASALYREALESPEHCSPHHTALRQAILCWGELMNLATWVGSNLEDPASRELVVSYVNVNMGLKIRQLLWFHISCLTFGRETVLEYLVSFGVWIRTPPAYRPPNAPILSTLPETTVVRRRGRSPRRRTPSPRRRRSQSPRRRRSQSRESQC

| Structure (SMILES) | EC50 [1] [nM] | EC50 (Capsid protein) [nM] |
| --- | --- | --- |
| CCOC(=O)C1=C(CN2CCOC[C@H]2C(=O)O)NC(c2nccs2)=N[C@H]1c1ccc(Br)c(F)c1 | 3 |  |
| CCOC(=O)C1=C(CN2CCOC[C@H]2C(=O)O)NC(c2nccs2)=N[C@H]1c1ccc(F)cc1Cl | 2 |  |
| COC(=O)C1=C(CN2CC(F)(F)C[C@H]2C(=O)O)NC(c2nccs2)=N[C@H]1c1ccc(F)c(F)c1 |  | 22 |
| CCOC(=O)C1=C(CN2CCOC[C@H]2C(=O)O)NC(c2nccs2)=N[C@H]1c1ccc(F)c(Cl)c1 | > 1000 |  |
| CCOC(=O)C1=C(CN2CCOC[C@H]2C(=O)O)NC(c2nccs2)=N[C@H]1c1cc(F)c(F)c(F)c1 |  | 18 |
| CCOC(=O)C1=C(CN2CCOC[C@H]2C(=O)O)NC(c2nccs2)=N[C@H]1c1ccc(F)c(C#N)c1 | > 1000 |  |
| CCOC(=O)C1=C(CN2CCOC[C@H]2C(=O)O)NC(c2nccs2)=N[C@H]1c1ccc(F)c(Br)c1 | > 1000 |  |
| CCOC(=O)C1=C(CN2CCOC[C@H]2C(=O)O)NC(c2nccs2)=N[C@H]1c1ccc(F)cc1F |  | 14 |
| CCOC(=O)C1=C(CN2CC(F)(F)C[C@H]2C(=O)O)NC(c2nccs2)=N[C@H]1c1ccc(F)cc1Cl |  | 10 |
| COC(=O)C1=C(CN2CCOC[C@H]2C(=O)O)NC(c2nccs2)=N[C@H]1c1ccc(Br)c(F)c1 |  | 10 |
| COC(=O)C1=C(CN2CCOC[C@H]2C(=O)O)NC(c2nccs2)=N[C@H]1c1ccc(Cl)c(F)c1 | 10 |  |
| COC(=O)C1=C(CN2CCOC[C@H]2C(=O)O)NC(c2nccs2)=N[C@H]1c1ccc(C)c(F)c1 | 28 |  |
| CCOC(=O)C1=C(CN2CCOC[C@H]2C(=O)O)NC(c2nccs2)=N[C@H]1c1ccc(C)c(F)c1 |  | 5 |
| CCOC(=O)C1=C(CN2CCOC[C@H]2C(=O)O)NC(c2nccs2)=N[C@H]1c1cccc(F)c1 |  | 15 |
| CCOC(=O)C1=C(CN2CCOC[C@H]2C(=O)O)NC(c2nccs2)=N[C@H]1c1ccc(Cl)c(F)c1 |  | 2 |
| CCOC(=O)C1=C(CN2CCOC[C@H]2C(=O)O)NC(c2nccs2)=N[C@H]1c1ccc(F)cc1 |  | 15 |
| COC(=O)C1=C(CN2CCOC[C@H]2C(=O)O)NC(c2nccs2)=N[C@H]1c1ccc(F)c(F)c1 | 46 |  |
| CCOC(=O)C1=C(CN2CCOC[C@H]2C(=O)O)NC(c2nccs2)=N[C@H]1c1ccc(F)c(F)c1 | 11 |  |
| COC(=O)C1=C(CN2CC(F)(F)C[C@H]2C(=O)O)NC(c2nccs2)=N[C@H]1c1ccc(F)cc1Cl |  | 3 |
| CCOC(=O)C1=C(CN2CCOC[C@H]2C(=O)O)NC(c2nccs2)=N[C@H]1c1ccc(F)c(F)c1F |  | 5 |
